Test results taken from ChEMBL document CHEMBL3108761, “Phenanthroline-2,9-bistriazoles as selective G-quadruplex ligands” (Eur J Med Chem, 2014).
Activity calls are given as the source filed them. No cut-off for these calls is given here.

How the values were obtained:
[1] = species on record: Homo sapiens; assay: Binding affinity to human telomeric 5'-FAMd(G3[T2AG3]3)-TAMRA-3' assessed as melting temperature at 1 uM by FRET assay
Method in brief: (§1)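 K+ buffer: 10 mM KCl, 100 mM LiCl, 10 mM cacodylate, pH 7.3. FAM/TAMRA dual-labelled probes were diluted to 400 nM, annealed at 85 °C for 10 min and cooled to room temperature, then mixed with ligand at the stated concentration. FAM was excited at 492 nm and read at 516 nm every 0.5 °C from 25 to 100 °C, with a 30 s hold before each reading. ΔTm was taken against a buffer-only control, in triplicate.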

[2] = species on record: Homo sapiens; assay: Binding affinity to hairpin 5'-FAM-TATAGCTATAT7ATAGCTATA-TAMRA-3' (unknown origin) assessed as melting temperature at 0.5 uM by FRET assay; method in brief: as §1
[3] = species on record: Homo sapiens; assay: Binding affinity to human telomeric 5'-FAMd(G3[T2AG3]3)-TAMRA-3' assessed as melting temperature at 0.5 uM by FRET assay; method in brief: as §1
[4] = species on record: Homo sapiens; assay: Binding affinity to hairpin 5'-FAM-TATAGCTATAT7ATAGCTATA-TAMRA-3' (unknown origin) assessed as melting temperature at 1 uM by FRET assay; method in brief: as §1
[5] = species on record: Homo sapiens; assay: Binding affinity to c-KIT G-quadruplex 5'-FAM-G3CG3CGCGAG3AG4-TAMRA-3' (unknown origin) assessed as melting temperature at 0.5 uM by FRET assay; method in brief: as §1
[6] = species on record: Homo sapiens; assay: Binding affinity to c-KIT G-quadruplex 5'-FAM-G3CG3CGCGAG3AG4-TAMRA-3' (unknown origin) assessed as melting temperature at 1 uM by FRET assay; method in brief: as §1
[7] = Binding affinity to hairpin 5'-biotin-d[T10ATAGCTATAT7ATAGCTATA]-3' (unknown origin) assessed as dissociation constant by surface plasmon resonance assay; set-up: species or system Homo sapiens
Method in brief: (§2)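 Biotinylated DNA was annealed in 20 mM Tris-HCl, 200 mM KCl, pH 7.4, and captured on a streptavidin chip at ~400 RU. Running buffer: 20 mM KH2PO4, 150 mM KCl, 0.005% P20, 0.5 mM EDTA, pH 7.4. Ligand at 10–1000 nM was injected for 120 s in random order, with blank flow-cell subtraction. KD came from a steady-state affinity fit of Req against concentration; "not detected" means no significant binding at 1 µM.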

[8] = Binding affinity to c-KIT G-quadruplex 5'-biotin-d[T9G3CG3CGCGAG3AG4]-3' (unknown origin) assessed as dissociation constant by surface plasmon resonance assay; set-up: species or system Homo sapiens; method in brief: as §2
[9] = species on record: Homo sapiens; assay: Binding affinity to c-KIT G-quadruplex 5'-FAM-G3CG3CGCGAG3AG4-TAMRA-3' (unknown origin) assessed as melting temperature at 2 uM by FRET assay; method in brief: as §1
[10] = Binding affinity to human telomeric 5'-biotin-d[T7(T2AG3)4]-3' assessed as dissociation constant (KD) by surface plasmon resonance assay; method in brief: as §2
[11] = species on record: Homo sapiens; assay: Binding affinity to human telomeric 5'-FAMd(G3[T2AG3]3)-TAMRA-3' assessed as melting temperature at 2 uM by FRET assay; method in brief: as §1
[12] = species on record: Homo sapiens; assay: Ratio of Kd for c-KIT G-quadruplex 5'-biotin-d[T9G3CG3CGCGAG3AG4]-3' (unknown origin) to Kd for human telomeric 5'-biotin-d[T7(T2AG3)4]-3'
[13] = species on record: Homo sapiens; assay: Binding affinity to human telomeric 5'-FAMd(G3[T2AG3]3)-TAMRA-3' in Na+ solution assessed as melting temperature at 2 uM by FRET assay
Method in brief: (§3)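 Telomeric FRET probe in Na+ buffer: 100 mM NaCl, 10 mM LiCl, 10 mM cacodylate, pH 7.3. Probe was diluted to 400 nM and annealed at 85 °C for 10 min, then cooled to room temperature; ligand was added at the stated concentration. Emission at 516 nm (excitation 492 nm) was read in 0.5 °C steps from 25 to 100 °C, with a 30 s hold per step. ΔTm versus buffer control, triplicate.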

[14] = species on record: Homo sapiens; assay: Binding affinity to human telomeric 5'-FAMd(G3[T2AG3]3)-TAMRA-3' in Na+ solution assessed as melting temperature at 0.5 uM by FRET assay; method in brief: as §3
[15] = species on record: Homo sapiens; assay: Binding affinity to human telomeric 5'-FAMd(G3[T2AG3]3)-TAMRA-3' in Na+ solution assessed as melting temperature at 1 uM by FRET assay; method in brief: as §3
[16] = species on record: Homo sapiens; assay: Binding affinity to hairpin 5'-biotin-d[T10ATAGCTATAT7ATAGCTATA]-3' (unknown origin) assessed as melting temperature at 1 uM by surface plasmon resonance assay; method in brief: as §2
[17] = species on record: Homo sapiens; assay: Displacement of thiazole orange from human telomeric 5'-AG3(T2AG3)3-3' (unknown origin) assessed as reduction of fluorescence at 2.5 uM by G4-FID assay
Method in brief: (§4)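 Done at 20 °C in 10 mM sodium cacodylate pH 7.3 with 100 mM KCl; 22AG was also run with 100 mM NaCl. 0.25 µM prefolded DNA carried thiazole orange: 0.50 µM for 22AG and c-KIT, 0.75 µM for ds26. Ligand was titrated from 0.2 to 10 equivalents, with 3 min equilibration per step. Displacement = 100 − (FA/FA0 × 100), from emission area 510–750 nm (excitation 501 nm). DC50 was taken as 50% displacement; otherwise the displacement at 2.5 µM ligand is given.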

[18] = species on record: Homo sapiens; assay: Displacement of thiazole orange from human telomeric 5'-AG3(T2AG3)3-3' (unknown origin) in K+ solution assessed as reduction of fluorescence by G4-FID assay; method in brief: as §4
[19] = species on record: Homo sapiens; assay: Binding affinity to c-KIT G-quadruplex 5'-G3CG3CGCGAG3AG4-3' (unknown origin) by circular dichroism spectroscopy
[20] = species on record: Homo sapiens; assay: Binding affinity to human telomeric 5'-AG3(T2AG3)3-3' by circular dichroism spectroscopy
Method in brief: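 DNA at 2 µM final in 10 mM Tris-HCl, 100 mM KCl, pH 7.4 was annealed at 95 °C for 10 min and slowly cooled. Ligand was then added at several final concentrations. Spectra were recorded from 220 to 320 nm in a 5 mm cell at 25 °C, averaged over five scans and buffer-corrected, to assess whether the G-quadruplex fold was retained.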

[21] = species on record: Homo sapiens; assay: Displacement of thiazole orange from 5'-CA2TCG2ATCGA2T2CGATC2GAT2G-3' (unknown origin) assessed as reduction of fluorescence at 2.5 uM by G4-FID assay; method in brief: as §4
[22] = species on record: Homo sapiens; assay: Displacement of thiazole orange from c-KIT G-quadruplex 5'-G3CG3CGCGAG3AG4-3' (unknown origin) assessed as reduction of fluorescence by G4-FID assay; method in brief: as §4
[23] = species on record: Homo sapiens; assay: Displacement of thiazole orange from human telomeric 5'-AG3(T2AG3)3-3' (unknown origin) in Na+ solution assessed as reduction of fluorescence by G4-FID assay; method in brief: as §4

Row | SMILES | ΔTm [1] | ΔTm [2] | ΔTm [3] | ΔTm [4] | ΔTm [5] | ΔTm [6] | Kd [7] | Kd [8] | ΔTm [9] | Kd [10] | ΔTm [11] | Ratio [12] | ΔTm [13] | ΔTm [14] | ΔTm [15] | inhibition [16] | other results
1 | N=C(N)NCCCCn1cc(-c2ccc3ccc4ccc(-c5cn(CCCCNC(=N)N)nn5)nc4c3n2)nn1 | 17.3 °C | 1.7 °C | 12.2 °C | 3.7 °C | 13.8 °C | 16.8 °C | 1.02 µM | 0.029 µM | 18.5 °C | 0.061 µM | 21.8 °C | 2 |  |  |  |  | 
2 | CC(C)/N=C(/NCCCn1cc(-c2ccc3ccc4ccc(-c5cn(CCCN/C(=N\C(C)C)NC(C)C)nn5)nc4c3n2)nn1)NC(C)C | 9.5 °C | 0.7 °C | 3.2 °C | 1.3 °C | 8.3 °C | 12 °C |  | 0.033 µM | 14.6 °C | 0.44 µM | 14.5 °C | 13 | 8.8 °C | 2.8 °C | 4.3 °C | inactive | 
3 | NCCCn1cc(-c2ccc3ccc4ccc(-c5cn(CCCN)nn5)nc4c3n2)nn1 | 13.3 °C | 1.1 °C | 10.3 °C | 1.2 °C | 9.8 °C | 11.8 °C | 0.914 µM | 0.045 µM | 13.9 °C | 0.075 µM | 16.1 °C | 2 | 11.9 °C | 5.1 °C | 8.4 °C |  | 
4 | NCCCCn1cc(-c2ccc3ccc4ccc(-c5cn(CCCCN)nn5)nc4c3n2)nn1 | 12.9 °C | 1 °C | 10.1 °C | 1.3 °C | 11.1 °C | 13.6 °C | 1.06 µM | 0.05 µM | 15.2 °C | 0.115 µM | 15.8 °C | 2 |  |  |  |  | 
5 | N=C(N)NCCn1cc(-c2ccc3ccc4ccc(-c5cn(CCNC(=N)N)nn5)nc4c3n2)nn1 | 15 °C | 1.2 °C | 11 °C | 2.5 °C | 11 °C | 13.9 °C | 1.12 µM | 0.05 µM | 16.4 °C | 0.075 µM | 18.9 °C | 2 |  |  |  |  | 
6 | NCCn1cc(-c2ccc3ccc4ccc(-c5cn(CCN)nn5)nc4c3n2)nn1 | 5.5 °C | 0.4 °C | 4.4 °C | 0.6 °C | 3.7 °C | 4.9 °C | 1.18 µM | 0.047 µM | 6.2 °C | 0.139 µM | 6.8 °C | 2 |  |  |  |  | 
7 | CC(C)/N=C(/NCCn1cc(-c2ccc3ccc4ccc(-c5cn(CCN/C(=N\C(C)C)NC(C)C)nn5)nc4c3n2)nn1)NC(C)C | 9.7 °C | 0.7 °C | 4.2 °C | 1.1 °C | 7.4 °C | 10.4 °C |  | 0.04 µM | 12.5 °C | 0.567 µM | 13.6 °C | 13 |  |  |  | inactive | 
8 | CC(C)/N=C(/NCCCCn1cc(-c2ccc3ccc4ccc(-c5cn(CCCCN/C(=N\C(C)C)NC(C)C)nn5)nc4c3n2)nn1)NC(C)C | 15.1 °C | 0.8 °C | 5.1 °C | 1.3 °C | 10.3 °C | 13.9 °C |  | 0.035 µM | 15.9 °C | 0.176 µM | 18.1 °C | 2 |  |  |  | inactive | 
9 | C[n+]1ccc(-c2c3nc(c(-c4cc[n+](C)cc4)c4ccc([nH]4)c(-c4cc[n+](C)cc4)c4ccc([nH]4)c(-c4cc[n+](C)cc4)c4nc2C=C4)C=C3)cc1 | 23.1 °C | 9.3 °C | 19.7 °C | 14.8 °C | > 25 °C | > 25 °C |  |  |  |  | > 35 °C |  |  |  |  |  | 
10 | N=C(N)NCCCn1cc(-c2ccc3ccc4ccc(-c5cn(CCCNC(=N)N)nn5)nc4c3n2)nn1 | 18 °C | 1.6 °C | 12.2 °C | 2.8 °C | 11.4 °C | 16.1 °C | 1.06 µM | 0.028 µM | 18.4 °C | 0.057 µM | 22 °C | 2 | 16.4 °C | 6.6 °C | 11.4 °C |  | inhibition [17]: 47%; Q50 [18]: 0.94 µM; Activity [19]: Active; Activity [20]: Active; inhibition [21]: 21%; Q50 [22]: 0.25 µM; Q50 [23]: > 2.5 µM
